ChEMBL document CHEMBL1154183, “Structure-based optimization of potent and selective inhibitors of the tyrosine kinase erythropoietin producing human hepatocellular carcinoma receptor B4 (EphB4)” (J Med Chem, 2009)

Legend:
[1] = biological target: Tyrosine-protein kinase Lck (Homo sapiens) (UniProt P06239); assay: Inhibition of Lck assessed as remaining enzyme activity at 1 uM relative to DMSO
Procedure, shortened: (§1)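 Radiometric kinase assay run robotically at room temperature for 30 min. Contained 10 mM magnesium acetate and [γ-33P]ATP (800 cpm/pmol) at 5, 20 or 50 μM, chosen per kinase to be at or below its ATP Km. Reactions were started with MgATP, stopped with orthophosphoric acid and spotted onto P81 filters. Result is mean % activity of duplicates at one inhibitor concentration versus DMSO control.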

[2] = biological target: Fibroblast growth factor receptor 4 (Homo sapiens) (UniProt P22455); assay: Binding affinity to FGFR4 assessed as percentage of kinase remaining bound to the bead at 1 uM by T7 phage display based binding assay
Procedure, shortened: (§2)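 Competition binding assay run by a contract lab. Each kinase was expressed as a fusion to T7 phage, full-length for small kinases and catalytic domain for large ones. Phage were mixed with an immobilized known kinase inhibitor on streptavidin magnetic beads and with test compound at a single 1 μM. Kinase/phage still bound to the beads was quantified by qPCR and expressed as % of DMSO control.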

[3] = biological target: MAP kinase-interacting serine/threonine-protein kinase 2 (Homo sapiens) (UniProt Q9HBH9); assay: Inhibition of MNK2 assessed as remaining enzyme activity at 1 uM relative to DMSO; procedure, shortened: as §1
[4] = biological target: Inhibitor of nuclear factor kappa-B kinase subunit beta (Homo sapiens) (UniProt O14920); assay: Inhibition of IKK-beta assessed as remaining enzyme activity at 1 uM relative to DMSO
Procedure, shortened: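 Radiometric kinase assay run robotically at room temperature for 30 min, linear in time and enzyme. Conditions: 10 mM magnesium acetate, [γ-33P]ATP (800 cpm/pmol) at 5, 20 or 50 μM per kinase, at or below its ATP Km. Started with MgATP and stopped with orthophosphoric acid, then spotted on P81 filters. Reported as mean % activity of duplicates versus DMSO controls.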

[5] = biological target: Ephrin type-B receptor 6 (Homo sapiens) (UniProt O15197); assay: Binding affinity to EPHB6 assessed as percentage of kinase remaining bound to the bead at 1 uM by T7 phage display based binding assay; procedure, shortened: as §2
[6] = biological target: Serine/threonine-protein kinase pim-2 (Homo sapiens) (UniProt Q9P1W9); assay: Inhibition of PIM2 assessed as remaining enzyme activity at 1 uM relative to DMSO
[7] = biological target: Dual specificity tyrosine-phosphorylation-regulated kinase 1A (Homo sapiens) (UniProt Q13627); assay: Inhibition of DYRK1A assessed as remaining enzyme activity at 3 uM relative to DMSO
[8] = biological target: Receptor tyrosine-protein kinase erbB-4 (Homo sapiens) (UniProt Q15303); assay: Inhibition of HER4 assessed as remaining enzyme activity at 3 uM relative to DMSO
Procedure, shortened: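 Dundee kinase panel, radiometric: [γ-33P]ATP (800 cpm/pmol) at 5, 20 or 50 μM, at or below each kinase's ATP Km; 10 mM magnesium acetate; robotic, room temperature, 30 min. Reactions started with MgATP, stopped with orthophosphoric acid, spotted onto P81 filters. Inhibitor tested at a single concentration; mean % activity of duplicates relative to DMSO control.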

Chain of Inhibitor of nuclear factor kappa-B kinase subunit beta (Homo sapiens) (O14920 whole entry): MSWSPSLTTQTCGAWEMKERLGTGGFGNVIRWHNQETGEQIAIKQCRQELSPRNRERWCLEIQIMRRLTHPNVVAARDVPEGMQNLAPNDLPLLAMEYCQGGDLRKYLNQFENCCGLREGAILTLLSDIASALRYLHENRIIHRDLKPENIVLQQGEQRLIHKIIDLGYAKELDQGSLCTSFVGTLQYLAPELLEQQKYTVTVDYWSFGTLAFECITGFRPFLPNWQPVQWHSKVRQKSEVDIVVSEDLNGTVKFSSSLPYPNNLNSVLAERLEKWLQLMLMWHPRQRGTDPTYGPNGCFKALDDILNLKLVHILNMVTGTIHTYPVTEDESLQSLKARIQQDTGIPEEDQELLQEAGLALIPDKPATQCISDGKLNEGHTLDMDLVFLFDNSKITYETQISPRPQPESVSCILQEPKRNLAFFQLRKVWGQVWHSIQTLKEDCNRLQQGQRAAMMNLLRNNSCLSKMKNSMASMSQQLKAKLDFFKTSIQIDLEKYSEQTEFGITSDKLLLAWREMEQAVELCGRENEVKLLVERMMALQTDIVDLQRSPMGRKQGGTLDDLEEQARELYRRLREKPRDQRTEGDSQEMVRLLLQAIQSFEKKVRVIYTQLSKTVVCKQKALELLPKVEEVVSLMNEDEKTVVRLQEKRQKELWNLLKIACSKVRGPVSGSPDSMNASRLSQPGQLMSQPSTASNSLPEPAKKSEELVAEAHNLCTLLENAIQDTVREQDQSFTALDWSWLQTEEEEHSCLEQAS
Chain of Tyrosine-protein kinase Lck (Homo sapiens) (P06239 2-509 limits assumed): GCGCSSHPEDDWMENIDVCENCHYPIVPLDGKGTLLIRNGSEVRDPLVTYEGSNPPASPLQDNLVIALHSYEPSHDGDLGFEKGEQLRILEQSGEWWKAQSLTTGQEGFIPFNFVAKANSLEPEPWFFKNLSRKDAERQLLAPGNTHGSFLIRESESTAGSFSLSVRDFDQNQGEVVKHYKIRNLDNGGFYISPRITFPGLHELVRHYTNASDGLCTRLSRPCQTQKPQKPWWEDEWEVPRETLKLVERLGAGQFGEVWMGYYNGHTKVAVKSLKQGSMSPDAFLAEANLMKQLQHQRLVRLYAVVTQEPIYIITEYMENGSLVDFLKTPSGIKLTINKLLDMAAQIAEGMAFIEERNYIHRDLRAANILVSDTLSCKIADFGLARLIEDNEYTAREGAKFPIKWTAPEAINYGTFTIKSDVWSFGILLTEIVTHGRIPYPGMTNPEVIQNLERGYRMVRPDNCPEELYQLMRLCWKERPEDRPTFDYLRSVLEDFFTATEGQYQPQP
Chain of Receptor tyrosine-protein kinase erbB-4 (Homo sapiens) (Q15303 whole entry): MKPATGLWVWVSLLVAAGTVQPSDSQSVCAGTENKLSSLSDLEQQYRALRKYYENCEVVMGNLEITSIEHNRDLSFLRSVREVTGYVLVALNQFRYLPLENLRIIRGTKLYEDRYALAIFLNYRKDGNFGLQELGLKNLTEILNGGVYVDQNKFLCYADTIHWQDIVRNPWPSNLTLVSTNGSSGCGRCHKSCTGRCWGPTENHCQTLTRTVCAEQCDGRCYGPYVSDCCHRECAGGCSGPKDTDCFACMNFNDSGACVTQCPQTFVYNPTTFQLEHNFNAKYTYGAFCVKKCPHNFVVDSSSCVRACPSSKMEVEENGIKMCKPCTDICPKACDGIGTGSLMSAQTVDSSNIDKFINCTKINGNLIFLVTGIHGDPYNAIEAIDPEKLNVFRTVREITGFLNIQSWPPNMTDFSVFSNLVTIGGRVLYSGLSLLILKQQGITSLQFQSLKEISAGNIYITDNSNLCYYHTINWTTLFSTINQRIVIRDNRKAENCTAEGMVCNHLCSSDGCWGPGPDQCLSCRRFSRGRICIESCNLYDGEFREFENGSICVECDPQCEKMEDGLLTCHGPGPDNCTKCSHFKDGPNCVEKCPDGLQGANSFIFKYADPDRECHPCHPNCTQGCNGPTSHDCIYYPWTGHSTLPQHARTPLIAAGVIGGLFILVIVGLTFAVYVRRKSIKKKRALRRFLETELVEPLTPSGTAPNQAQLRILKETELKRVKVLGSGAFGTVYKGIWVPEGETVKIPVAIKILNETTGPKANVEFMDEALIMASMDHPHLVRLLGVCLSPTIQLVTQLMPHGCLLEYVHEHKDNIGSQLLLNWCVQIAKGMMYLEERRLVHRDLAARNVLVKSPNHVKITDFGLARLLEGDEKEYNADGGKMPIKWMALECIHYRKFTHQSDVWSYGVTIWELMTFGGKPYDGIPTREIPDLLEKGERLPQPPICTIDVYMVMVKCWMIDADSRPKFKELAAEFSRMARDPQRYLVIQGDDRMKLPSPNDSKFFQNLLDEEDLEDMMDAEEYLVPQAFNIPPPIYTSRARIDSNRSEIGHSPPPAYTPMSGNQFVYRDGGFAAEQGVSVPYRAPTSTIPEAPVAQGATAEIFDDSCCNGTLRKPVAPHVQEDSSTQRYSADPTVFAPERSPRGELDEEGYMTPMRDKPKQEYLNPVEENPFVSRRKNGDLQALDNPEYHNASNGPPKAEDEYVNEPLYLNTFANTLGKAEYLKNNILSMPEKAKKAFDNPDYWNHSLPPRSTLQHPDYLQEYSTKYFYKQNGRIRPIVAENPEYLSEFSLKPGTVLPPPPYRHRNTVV
Chain of Ephrin type-B receptor 6 (Homo sapiens) (O15197 whole entry): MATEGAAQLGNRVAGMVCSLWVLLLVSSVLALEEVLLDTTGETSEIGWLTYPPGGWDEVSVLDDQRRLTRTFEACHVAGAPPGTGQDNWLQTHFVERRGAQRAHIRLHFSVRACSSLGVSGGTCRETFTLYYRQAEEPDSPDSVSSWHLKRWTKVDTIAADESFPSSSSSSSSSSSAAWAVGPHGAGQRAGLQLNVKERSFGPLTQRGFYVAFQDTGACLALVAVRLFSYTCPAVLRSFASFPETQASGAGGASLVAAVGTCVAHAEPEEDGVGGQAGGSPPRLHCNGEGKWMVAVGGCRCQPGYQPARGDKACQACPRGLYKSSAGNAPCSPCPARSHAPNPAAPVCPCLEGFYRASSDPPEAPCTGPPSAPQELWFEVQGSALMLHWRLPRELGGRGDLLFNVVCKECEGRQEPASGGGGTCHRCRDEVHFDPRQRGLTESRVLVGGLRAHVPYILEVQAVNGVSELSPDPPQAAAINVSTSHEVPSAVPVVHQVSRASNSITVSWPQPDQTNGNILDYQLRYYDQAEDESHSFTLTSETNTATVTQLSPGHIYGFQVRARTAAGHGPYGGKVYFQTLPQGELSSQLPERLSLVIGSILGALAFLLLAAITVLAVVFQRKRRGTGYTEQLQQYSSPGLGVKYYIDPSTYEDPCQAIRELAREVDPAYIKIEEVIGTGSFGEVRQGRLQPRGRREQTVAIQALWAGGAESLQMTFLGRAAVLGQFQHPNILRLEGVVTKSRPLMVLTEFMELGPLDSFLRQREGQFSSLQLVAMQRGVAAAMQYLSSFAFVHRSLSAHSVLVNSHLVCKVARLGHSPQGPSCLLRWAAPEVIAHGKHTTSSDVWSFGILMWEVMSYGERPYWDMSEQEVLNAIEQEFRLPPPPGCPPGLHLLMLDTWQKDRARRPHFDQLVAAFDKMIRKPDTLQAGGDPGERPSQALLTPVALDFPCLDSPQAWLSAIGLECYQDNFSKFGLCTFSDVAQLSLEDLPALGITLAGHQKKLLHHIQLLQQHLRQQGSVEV
Chain of Fibroblast growth factor receptor 4 (Homo sapiens) (P22455 22-802 limits assumed): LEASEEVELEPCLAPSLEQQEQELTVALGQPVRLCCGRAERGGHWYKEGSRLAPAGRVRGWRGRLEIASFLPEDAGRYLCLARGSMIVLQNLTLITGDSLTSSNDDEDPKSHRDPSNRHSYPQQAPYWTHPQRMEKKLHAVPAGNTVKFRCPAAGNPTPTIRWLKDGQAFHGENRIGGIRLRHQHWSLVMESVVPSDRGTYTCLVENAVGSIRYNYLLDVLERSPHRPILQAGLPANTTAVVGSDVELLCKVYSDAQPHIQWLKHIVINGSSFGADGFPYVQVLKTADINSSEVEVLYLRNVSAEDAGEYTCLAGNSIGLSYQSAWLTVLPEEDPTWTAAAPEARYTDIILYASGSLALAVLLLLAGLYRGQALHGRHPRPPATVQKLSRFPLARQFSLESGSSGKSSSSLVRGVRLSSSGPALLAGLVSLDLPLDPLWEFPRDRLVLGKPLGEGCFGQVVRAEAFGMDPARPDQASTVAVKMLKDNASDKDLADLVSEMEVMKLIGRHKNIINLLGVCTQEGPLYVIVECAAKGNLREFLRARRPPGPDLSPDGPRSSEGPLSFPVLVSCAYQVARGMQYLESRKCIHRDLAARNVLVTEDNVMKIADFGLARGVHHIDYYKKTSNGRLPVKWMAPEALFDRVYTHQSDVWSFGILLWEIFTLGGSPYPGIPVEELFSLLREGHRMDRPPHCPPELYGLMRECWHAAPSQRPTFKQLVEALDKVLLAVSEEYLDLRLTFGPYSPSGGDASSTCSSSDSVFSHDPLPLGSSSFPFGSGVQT
Chain of MAP kinase-interacting serine/threonine-protein kinase 2 (Homo sapiens) (Q9HBH9 whole entry, looked up): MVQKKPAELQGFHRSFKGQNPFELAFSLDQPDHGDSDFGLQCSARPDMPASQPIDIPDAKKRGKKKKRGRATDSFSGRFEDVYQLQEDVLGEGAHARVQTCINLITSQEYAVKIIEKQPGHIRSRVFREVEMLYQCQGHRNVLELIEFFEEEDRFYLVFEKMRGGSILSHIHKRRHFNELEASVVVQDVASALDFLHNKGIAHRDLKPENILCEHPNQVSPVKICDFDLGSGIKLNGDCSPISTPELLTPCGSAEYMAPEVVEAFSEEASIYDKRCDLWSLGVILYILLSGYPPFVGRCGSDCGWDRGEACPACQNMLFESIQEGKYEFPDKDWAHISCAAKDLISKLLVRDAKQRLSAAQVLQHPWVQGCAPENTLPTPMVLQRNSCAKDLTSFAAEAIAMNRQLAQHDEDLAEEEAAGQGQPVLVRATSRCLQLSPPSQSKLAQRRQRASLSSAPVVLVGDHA

| Activity [1] | Activity [2] | Activity [3] | Activity [4] | Activity [5] | Activity [6] | Activity [7] | Activity [8] | SMILES |
| --- | --- | --- | --- | --- | --- | --- | --- | --- |
| 0% | 100% | 74% | 86% | 32% | 93% |  |  | COc1ccccc1-n1c(-c2cc(O)ccc2C)cn2c3c(=O)[nH]c(=O)n(C)c3nc12 |
|  |  |  |  |  |  | 99% | 45% | COc1ccccc1-n1c(-c2ccccc2C)cn2c3c(=O)[nH]c(=O)n(C)c3nc12 |
